# Published values of several laboratories.
# Compare with care: the assays were run in different laboratories.
# Organism: Acinetobacter baumannii
# Effect on: microbial growth
SMILES,assay,test system,conditions,MIC
O=C(CCCCCC[P+](c1ccccc1)(c1ccccc1)c1ccccc1)Nc1ccc(O)c(O)c1.[Br-],broth dilution,ATCC19606,18 h,> 32 µg/mL
NCCCNC1CCCCc2c1[nH]c1ccc(Br)cc21 (centres unmarked),broth dilution,ATCC19606,,32 µg/mL
N=C(N)c1ccc(OCc2cccc(COc3ccc(C(=N)N)cc3)c2)cc1,broth dilution,ATCC17978,,> 200 µg/mL
CCCCCCC/C=C/C(=O)N1C(=O)/C(=C(/C)O)C(=O)C1CCC(=O)O (centres unmarked),,ATCC19606,,> 200 µg/mL
O=C(O)c1ccc(-n2cc(/C=N/Nc3ccc(Cl)cc3)c(-c3ccc4ccccc4c3)n2)cc1,,ATCCBAA1605,,12.5 µg/mL
O=C(CCCCCCCC[P+](c1ccccc1)(c1ccccc1)c1ccccc1)Nc1cc(O)c(O)c(O)c1.[Br-],broth dilution,ATCC19606,18 h,> 32 µg/mL
CO[C@H]1/C=C/O[C@@]2(C)Oc3c(C)c(O)c4c(O)c(c(/C=N/N5CCN(C)CC5)c(O)c4c3C2=O)NC(=O)/C(C)=C\C=C\[C@H](C)[C@H](O)[C@@H](C)[C@@H](O)[C@@H](C)[C@H](OC(C)=O)[C@@H]1C,,NCTC13301,,4 µg/mL
N#Cc1ccc(N/N=C/c2cn(-c3ccc(C(=O)O)cc3)nc2-c2ccc(F)cc2)cc1,,ATCCBAA1605,,> 25 µg/mL
CN(C)[C@@H]1C(O)=C(C(N)=O)C(=O)[C@@]2(O)C(O)=C3C(=O)c4c(O)cnc(-c5ccccc5)c4C[C@H]3C[C@@H]12.Cl.Cl,broth dilution,ATCC19606,,0.125 µg/mL
N=C(N)c1ccc(OCCCCCOc2ccc(C(=N)N)cc2)cc1,broth dilution,ATCC17978,,> 200 µg/mL
CN(C)[C@@H]1C(O)=C(C(N)=O)C(=O)[C@@]2(O)C(O)=C3C(=O)c4c(O)c(-c5ccccc5)nc(Cl)c4C[C@H]3C[C@@H]12.Cl,broth dilution,ATCC19606,,16 µg/mL
C[C@H]1COc2c(N3CCN(C)CC3)c(F)cc3c(=O)c(C(=O)O)cn1c23,broth dilution,ATCC19606,,≤ 0.125 µg/mL
COc1cccc2c(O)c3c(cc12)C[C@H]1C[C@H]2[C@H](N(C)C)C(O)=C(C(N)=O)C(=O)[C@@]2(O)C(O)=C1C3=O,broth dilution,ATCC19606,,> 32 µg/mL
CCCCCCC/C=C/C(=O)N1C(=O)/C(=C(\O)c2ccc(F)cc2)C(=O)C1CC(C)C (centres unmarked),,ATCC19606,,> 200 µg/mL
CN(C)[C@@H]1C(O)=C(C(N)=O)C(=O)[C@@]2(O)C(O)=C3C(=O)c4c(c(F)c5ccc(CNC6CC6)cc5c4O)C[C@H]3C[C@@H]12,broth dilution,ATCC19606,,1 µg/mL
O=[N+]([O-])c1ccc(/C=N/Nc2nc(Nc3ccccc3)nc(N3CCOCC3)n2)o1,,,,> 120 µM
CNc1nc(Cl)c2c(c1O)C(=O)C1=C(O)[C@]3(O)C(=O)C(C(N)=O)=C(O)[C@@H](N(C)C)[C@@H]3C[C@@H]1C2.Cl.Cl.Cl,broth dilution,ATCC19606,,0.031 µg/mL
